Series [1] has as its system Leishmania aethiopica. In words: Antileishmanial activity against promastigote stage of Leishmania aethiopica after 24 hrs by alamar blue staining-based […]. In kind it is functional, organism-based. The gist of the method:
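L. aethiopica promastigotes, 3 × 10^6 per well, given compounds from DMSO stocks in three-fold dilutions at 10 to 0.04 µg/ml (final DMSO ≤0.1%), in duplicate, at room temperature (21 ± 1 °C). Alamar blue (resazurin) was added after 24 h and absorbance read 48 h later at 540 and 630 nm. Negative control was parasites, medium and DMSO.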
(In general: The colour change of resazurin is a common sign of viable cells or microbes.)

Series [2] can be described thus: Toxicity in po dosed mouse. Type of series: organism-based. The settings on record: in vivo. Summed up:
(§1)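 Male mice (26-32 g), six per group, fasted overnight and weighed. Compounds given orally as suspension in 1% gum acacia at 25, 50, 100, 200 and 300 mg/kg/day; vehicle control at up to 1 ml/100 g. Mortality recorded after 24 h; weight and deaths followed over 3 days post-dosing.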

For series [3], the system named is Leishmania aethiopica. In words: Antileishmanial activity against amastigote stage of Leishmania aethiopica after 72 hrs by resazurin staining-based fluorescence assay. In kind it is functional, organism-based. The gist of the method: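 Axenic L. aethiopica amastigotes (50 µl of 2 × 10^7 cells/ml) exposed to serial dilutions at final 0.04–10 µg/ml for 72 h at 31 °C, humidified, 5% CO₂. Resazurin was added at 68 h and fluorescence read at 72 h (ex 530/em 590 nm). EC50 from sigmoidal dose–response fits, mean ± SD of triplicate experiments run in duplicate. Controls were medium alone and 1% DMSO.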

In series [4] the test system is Plasmodium berghei. In words: Antimalarial activity against Plasmodium berghei str. ANKA infected in Swiss albino mouse assessed as survival at 0.048 mmol/kg/day, po qd for 3 days by microscopic analysis relative to control. Type of series: functional. The gist of the method: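 P. berghei ANKA infected mice, 4-day suppressive test. Day 0: 0.2 ml of 2 x 10^7 parasitized erythrocytes given i.v. (donor blood, 20-30% parasitemia, diluted in saline). Oral dosing at 0.048 mmol/kg/day from 2 h post-infection, then days 1-3 at 24 h intervals. Vehicle 7% Tween, 3% ethanol in water. Five mice/group. Survival time recorded per mouse; mean compared with vehicle group.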

Series [5] has as its system Plasmodium berghei. In words: Antimalarial activity against Plasmodium berghei str. ANKA infected in Swiss albino mouse assessed as supression of parasitemia at 0.048 mmol/kg/day, po qd for 3 days by microscopic analysis relative to control. Type of series: functional. Summed up: (§2)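 Four-day suppressive test. Mice were infected iv on day 0 with 0.2 ml of 2 × 10^7 P. berghei ANKA-parasitized erythrocytes from a donor mouse, diluted in saline. From 2 h post-infection they were dosed orally at 0.048 mmol/kg/day for days 0–3, five mice per group. The vehicle was 7% Tween and 3% ethanol in water. On day 4, Giemsa smears were scored over 5 fields of about 100 RBC each. Suppression was calculated relative to the vehicle group, taken as 100%.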

For series [6], the system named is Plasmodium berghei. Kind of series: Antimalarial activity against Plasmodium berghei str. ANKA infected in Swiss albino mouse assessed as parasitemia at 0.048 mmol/kg/day, po qd […] by microscopic analysis relative to control. In kind it is functional. The gist of the method:
as §2

Series [7] deals with Leishmania aethiopica. Kind of series: Ratio of miltefosine IC50 to compound IC50 for promastigote stage of Leishmania aethiopica. Type of series: functional.
Series [8] concerns Mus musculus. Kind of series: Toxicity in mouse up to 100 mg/kg administered via parenteral route. Type of series: organism-based. Further details: dose 100 mg/kg. To be noted: in vivo. Summed up:
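Groups of six mice received intraperitoneal doses of 10, 25, 50, 75 and 100 mg/kg, with propylene glycol as the vehicle control.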

Series [9] concerns Mus musculus. In words: Toxicity in mouse assessed as death at 25 to 300 mg/kg, po measured for 3 days. Type of series: organism-based. Further details: dose 25-300 mg/kg, route oral. To be noted: in vivo, 72 h. Summed up: as §1
The test system of series [10] is Mus musculus. Kind of series: Toxicity in mouse assessed as change in weight at 25 to 300 mg/kg, po measured for 3 days. Further details: dose 25-300 mg/kg, route oral. To be noted: in vivo, 72 h. In kind it is organism-based. Summed up: as §1
In series [11] the test system is Leishmania aethiopica. In words: Ratio of amphotericin IC50 to compound IC50 for promastigote stage of Leishmania aethiopica. Type of series: functional.
Series [12] deals with Plasmodium falciparum. In words: Antiplasmodial activity against chloroquine-resistant Plasmodium falciparum RKL9 infected in human RBC assessed as effect on schizont maturation after 24 hrs by Geimsa staining-based assay. Type of series: functional, organism-based. To be noted: RKL9, 24 h. Summed up:
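P. falciparum RKL9 in continuous culture in human B(+) RBC, parasitemia adjusted to 1-1.5%, RPMI 1640 with 10% AB(+) serum. Two-fold serial dilutions, compounds in ethanol (final ≤0.5%), 24 h at 37 °C, duplicate wells. Schizonts per 100 asexual parasites counted on Giemsa smears; % schizont maturation inhibition = (1 − Nt/Nc) × 100.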

In brackets after ≈: the same amount, converted by molar mass.

From ChEMBL document CHEMBL3414483, “New heterocyclic hybrids of pyrazole and its bioisosteres: design, synthesis and biological evaluation as dual acting antimalarial-antileishmanial agents” (Eur J Med Chem, 2015) come the findings set out here.

`CC(=O)N(C1=NN(C(C)=O)C(c2cn(-c3ccc(Br)cc3)nc2-c2ccc([N+](=O)[O-])cc2)S1)c1ccccc1` (stereo unspecified): the figures for the IC50 in series [1] and in [3] were 0.0142 µg/mL (≈ 0.0235 µM) and 0.13 µg/mL (≈ 0.215 µM), respectively. In series [2], this compound registered an MTD of 300 mg/kg. The Survival in [4] was found to be 16.86 days. The Activity in series [5] was 86.05%; in series [6], 12%; in series [8], “Non-toxic”; in series [9] it was “Non-toxic”; in series [10], “Non-toxic”. Moreover, the “Ratio IC50” value in [7] was 225; in series [11], 3.
As for `O=C1CS/C(=N/N=C/c2cn(-c3ccc(Br)cc3)nc2-c2ccc([N+](=O)[O-])cc2)N1c1ccccc1`, the 50% inhibitory concentration (IC50) in series [1] is 0.0224 µg/mL (≈ 0.0399 µM); in series [3] it was 0.19 µg/mL (≈ 0.338 µM); in [12], 39.2 nM. In series [2], this compound registered an MTD of 300 mg/kg. The Survival in [4] stood at 16.44 days. Besides, the Activity in series [5] is recorded as 97.67%; in series [6], 2%; in series [8], “Non-toxic”; in [9] it was “Non-toxic”; in [10] it was “Non-toxic”.
For the compound `Cc1ccc(-c2nn(-c3ccc(Br)cc3)cc2/C=N/N=C2/SCC(=O)N2c2ccccc2)cc1`, the IC50 stood at 0.0341 µg/mL (≈ 0.0643 µM) in [1], 0.32 µg/mL (≈ 0.603 µM) in series [3] and 36.4 nM in series [12]. Also, in series [2], the MTD was determined as 300 mg/kg. The Survival in series [4] was 16.86 days. For the same compound, the Activity was 95.35% in [5]; 4% in [6]; “Non-toxic” in series [8]; “Non-toxic” in [9]; “Non-toxic” in series [10].
Consider `O=[N+]([O-])c1ccc(-c2nn(-c3ccc(Br)cc3)cc2C2CC(c3ccccc3)=NN2)cc1` (stereo unspecified), for which the figures for the IC50 in series [1], in [3] and in series [12] were 2.12 µg/mL (≈ 4.35 µM), 1.11 µg/mL (≈ 2.27 µM) and 42 nM, respectively. Besides, the MTD in [2] was determined as 300 mg/kg. Also, in [4], the Survival stood at 17.6 days. Moreover, the Activity is recorded as 95.35% in [5]; 4% in [6]; “Non-toxic” in series [8]; “Non-toxic” in [9]; “Non-toxic” in [10].

What is called IC50 is the point on the concentration scale where inhibition reaches its midpoint.
